Data: ChEMBL document CHEMBL4342502, “Synthesis and Antichlamydial Activity of Molecules Based on Dysregulators of Cylindrical Proteases” (J Med Chem, 2020)
The source made the active and inactive calls. The rule behind the calls is not given here.

Assays:
Type in all cases: functional, organism-based
[1] = system: Klebsiella pneumoniae; assay: Antibacterial activity against Klebsiella pneumoniae ATCC 700603 assessed as bacterial growth inhibition at 32 ug/ml measured after 16 hrs by broth microdilution method
[2] = system: Candida albicans; assay: Antifungal activity against Candida albicans ATCC 90028 assessed as fungal growth inhibition at 32 ug/ml measured after 16 hrs by broth microdilution method
[3] = system: Cryptococcus neoformans; assay: Antifungal activity against Cryptococcus neoformans var. grubii H99 ATCC […] as fungal growth inhibition at 32 ug/ml measured after 16 hrs by broth microdilution method; settings: var. grubii H99 ATCC 208821
[4] = system: Escherichia coli; assay: Antibacterial activity against Escherichia coli K12 assessed as bacterial growth inhibition at 32 ug/ml measured after 16 hrs by broth microdilution method; settings: K-12
Procedure, shortened: (§1)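 Broth microdilution in Mueller Hinton broth, triplicate. Direct colony suspension at 1.5 x 10^8 CFU/mL diluted to ~10^5 CFU/mL. Serial dilutions made from DMSO stocks at 1 mg/mL; vancomycin positive control, blank medium negative control. Incubated 16 h at optimum temperature. MIC is the lowest concentration without visible growth at 600 nm; mean of triplicate determinations.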

[5] = system: Pseudomonas aeruginosa; assay: Antibacterial activity against Pseudomonas aeruginosa ATCC 27853 assessed as bacterial growth inhibition at 32 ug/ml measured after 16 hrs by broth microdilution method
[6] = system: Acinetobacter baumannii; assay: Antibacterial activity against Acinetobacter baumannii ATCC 19606 assessed as bacterial growth inhibition at 32 ug/ml measured after 16 hrs by broth microdilution method; settings: ATCC 19606 = CIP 70.34 = JCM 6841
[7] = system: Staphylococcus aureus; assay: Antibacterial activity against Staphylococcus aureus JE2 assessed as bacterial growth inhibition at 32 ug/ml measured after 16 hrs by broth microdilution method; procedure, shortened: as §1
[8] = system: Escherichia coli; assay: Antibacterial activity against Escherichia coli ATCC 25922 assessed as bacterial growth inhibition at 32 ug/ml measured after 16 hrs by broth microdilution method
[9] = system: Staphylococcus aureus; assay: Antibacterial activity against methicillin-resistant Staphylococcus aureus ATCC 43300 assessed as bacterial growth inhibition at 32 ug/ml measured after 16 hrs by broth microdilution method
[10] = system: Chlamydia trachomatis; assay: Anti-chlamydial activity against Chlamydia trachomatis Serovar LGV-L2 infected in Hep2 cells assessed as inhibition of chlamydial inclusion at 50 ug/ml treated at 8 hrs post infection and measured at 24 hrs post-infection by immunofluorescence assay
Procedure, shortened: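 HEp-2 cells infected with C. trachomatis serovar L2. Compounds at 50 μg/mL added 8 hpi; inclusion number and size assessed by immunofluorescence at 24 hpi against untreated cells. Cell morphology and viability checked by phase-contrast microscopy.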

[11] = system: Escherichia coli; assay: Antibacterial activity against Escherichia coli K12 assessed as bacterial death up to 256 ug/ml measured after 16 hrs by broth microdilution method; settings: K-12; procedure, shortened: as §1
[12] = system: Staphylococcus aureus; assay: Antibacterial activity against Staphylococcus aureus JE2 assessed as bacterial death up to 256 ug/ml measured after 16 hrs by broth microdilution method; procedure, shortened: as §1

Compound	inhibition [1]	inhibition [2]	inhibition [3]	inhibition [4]	inhibition [5]	inhibition [6]	inhibition [7]	inhibition [8]	inhibition [9]	inhibition [10]	Activity [11]	Activity [12]
CC(C)(C(=O)N1CCN(c2ccccn2)CC1)S(=O)(=O)c1ccc(C(F)(F)F)cn1	inactive	inactive	inactive	inactive	inactive	inactive	inactive	inactive	inactive	inactive	–	–
CC(C)(C(=O)NCCOc1ccc(Cl)cc1)S(=O)(=O)c1ccccc1	inactive	inactive	inactive	inactive	inactive	inactive	inactive	inactive	inactive	inactive	–	–
CC(C)(C(=O)NCCOc1ccc(Cl)cc1)S(=O)(=O)c1ccc(C(F)(F)F)cc1	inactive	inactive	inactive	inactive	inactive	inactive	inactive	inactive	inactive	inactive	–	–
Cc1ccccc1N1CCN(C(=O)C(C)S(=O)(=O)c2ccc(C(F)(F)F)cn2)CC1 (stereo not given)	inactive	inactive	inactive	inactive	inactive	inactive	inactive	inactive	inactive	inactive	–	–
CC(C)(C(=O)NCCOc1ccccc1)S(=O)(=O)c1ccccc1	–	–	–	–	–	–	–	–	–	inactive	–	–
COc1cccc(N2CCN(C(=O)C(C)(C)S(=O)(=O)c3ccc(C(F)(F)F)cn3)CC2)c1	inactive	inactive	inactive	inactive	inactive	inactive	inactive	inactive	inactive	Active	–	–
CC(C)(C(=O)NCCOc1ccc(Cl)cc1)S(=O)(=O)c1ccc(C(F)(F)F)cn1	inactive	inactive	inactive	inactive	inactive	inactive	inactive	inactive	inactive	inactive	–	–
CC(C(=O)N1CCN(c2ccc(Cl)c(Cl)c2)CC1)S(=O)(=O)c1ccc(C(F)(F)F)cn1 (stereo not given)	inactive	inactive	inactive	inactive	inactive	inactive	inactive	inactive	inactive	inactive	–	–
Cc1ccc(C)c(N2CCN(C(=O)C(C)S(=O)(=O)c3ccc(C(F)(F)F)cn3)CC2)c1 (stereo not given)	inactive	inactive	inactive	inactive	inactive	inactive	inactive	inactive	inactive	inactive	–	–
CC(C)(C(=O)NCCOc1ccccc1Cl)S(=O)(=O)c1ccc(C(F)(F)F)cc1	inactive	inactive	inactive	inactive	inactive	inactive	inactive	inactive	inactive	Active	–	–
CC(C)(C(=O)NCCSc1ccccc1)S(=O)(=O)c1ccc(C(F)(F)F)cn1	–	–	–	–	–	–	–	–	–	inactive	–	–
NCCBr	inactive	inactive	inactive	inactive	inactive	inactive	inactive	inactive	inactive	–	inactive	inactive
CC(C)(C(=O)N1CCN(c2ccccc2)CC1)S(=O)(=O)c1ccc(C(F)(F)F)cn1	inactive	inactive	inactive	inactive	inactive	inactive	inactive	inactive	inactive	inactive	–	–
CC(C)(C(=O)NCCOc1ccccc1Cl)S(=O)(=O)c1ccc(C(F)(F)F)cn1	inactive	inactive	inactive	inactive	inactive	inactive	inactive	inactive	inactive	Active	inactive	inactive
Cc1ccc(C)c(N2CCN(C(=O)C(C)(C)S(=O)(=O)c3ccc(C(F)(F)F)cn3)CC2)c1	inactive	inactive	inactive	inactive	inactive	inactive	inactive	inactive	inactive	Active	–	–
CC(C)(C(=O)NCCCc1ccccc1)S(=O)(=O)c1ccc(Cl)cn1	–	–	–	–	–	–	–	–	–	Active	–	–
NCCCc1ccccc1	inactive	inactive	inactive	inactive	inactive	inactive	inactive	inactive	inactive	–	–	–
CC(C)(C(=O)NCCSc1ccccc1Cl)S(=O)(=O)c1ccc(C(F)(F)F)cc1	inactive	inactive	inactive	inactive	inactive	inactive	inactive	inactive	inactive	Active	–	–
CC(C)(C(=O)N1CCN(Cc2ccc(F)cc2)CC1)S(=O)(=O)c1ccc(C(F)(F)F)cn1	inactive	inactive	inactive	inactive	inactive	inactive	inactive	inactive	inactive	inactive	–	–
CC(C)(C(=O)NCCCc1ccccc1)S(=O)(=O)c1ccccn1	inactive	inactive	inactive	inactive	inactive	inactive	inactive	inactive	inactive	inactive	–	–
CC(C(=O)NCCCc1ccccc1)S(=O)(=O)c1ccc(C(F)(F)F)cn1 (stereo not given)	inactive	inactive	inactive	inactive	inactive	inactive	inactive	inactive	inactive	inactive	–	–
CC(C)(C(=O)NCCSc1ccc(Cl)cc1)S(=O)(=O)c1ccc(C(F)(F)F)cc1	inactive	inactive	inactive	inactive	inactive	inactive	inactive	inactive	inactive	Active	–	–
